This note sets out measurements from ChEMBL document CHEMBL1124066, “Renin inhibitors containing psi[CH2O] pseudopeptide inserts” (J Med Chem, 1988).

*1 amine or outer side, *2 acyl side, *3 side chain or, on linkers, in order; H or OH if unused. Where a SMILES comes first, the peptide text is derived from it. [ ]: non-standard residue; d: D form. The star is where a group is joined. X1 = O=C([C@H](Cc1ccccc1)OC[C@@H]1CCCN1[*:1])[*:2]; X2 = CC(CN[*:1])CC(N)C(O)CC(=O)[*:2]; NHCH2(2-pyridyl) = c1ccc(CN*)nc1; Boc = CC(C)(C)OC(=O)*; For = O=C*

Test system in the first experiment: not listed separately
As to the kind of experiment: % compound remaining at 60 min in presence of degradative enzyme carboxypeptidase Y (in vitro). The essentials:
(§1)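 Enzyme stocks were made in 50 mM Tris-HCl pH 7.5 (stock chymotrypsin 25 units/mL; elastase and carboxypeptidase Y 50 units/mL). Peptide at 0.8 mg/mL in 10% DMSO/Tris received 5 µL enzyme per 0.25 mL and was incubated at 37 °C for 0 or 60 min, then quenched with HPLC solvent B. Reverse-phase HPLC used an acetonitrile gradient. The 204 nm peak height was compared with the 0-min control. Incubations were run in triplicate, each assayed in duplicate.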
With `CC(C)[C@H](NC(=O)[C@H](Cc1ccccc1)NC(=O)[C@H](Cc1ccccc1)NC(=O)[C@H](Cc1ccccc1)NC(=O)[C@H](Cc1c[nH]cn1)NC(=O)[C@H](Cc1ccccc1)NC(=O)[C@@H]1CCCN1C(=O)[C@H](Cc1c[nH]cn1)NC(=O)[C@@H]1CCCN1)C(=O)N[C@@H](Cc1ccc(O)cc1)C(=O)N[C@@H](CCCCN)C(=O)O` [RIP] (H-PHPFHFFFVYK-OH), the Remaining turned out to be 2%.

The species entered for the next experiment is Homo sapiens. As to the kind of experiment: % compound remaining at 60 min in presence of degradative enzyme elastase (in vitro). Format: functional. The essentials: as §1
Turning to `CC(C)[C@H](NC(=O)[C@H](Cc1ccccc1)NC(=O)[C@H](Cc1ccccc1)NC(=O)[C@H](Cc1c[nH]cn1)NC(=O)[C@H](Cc1ccccc1)NC(=O)[C@@H]1CCCN1C(=O)[C@H](Cc1c[nH]cn1)NC(=O)[C@@H]1CCCN1)C(=O)N[C@@H](Cc1ccc(O)cc1)C(=O)N[C@@H](CCCCN)C(=O)O` [RIP] (H-PHPFHFFVYK-OH), the Remaining came to 13%.

A further experiment has as its target Chymotrypsinogen A (Bos taurus) (UniProt P00766). The experiment in a line: % compound remaining at 60 min in presence of degradative […] (in vitro). A digest of the protocol:
as §1
In the case of `CC(C)[C@H](NC(=O)[C@H](Cc1ccccc1)NC(=O)[C@H](Cc1ccccc1)NC(=O)[C@H](Cc1ccccc1)NC(=O)[C@H](Cc1c[nH]cn1)NC(=O)[C@H](Cc1ccccc1)NC(=O)[C@@H]1CCCN1C(=O)[C@H](Cc1c[nH]cn1)NC(=O)[C@@H]1CCCN1)C(=O)N[C@@H](Cc1ccc(O)cc1)C(=O)N[C@@H](CCCCN)C(=O)O` [RIP] (H-PHPFHFFFVYK-OH), the Remaining was 3%.

The target of a further experiment is T1, Renin (Homo sapiens, UniProt P00797).
T1 sequence (P00797 whole entry): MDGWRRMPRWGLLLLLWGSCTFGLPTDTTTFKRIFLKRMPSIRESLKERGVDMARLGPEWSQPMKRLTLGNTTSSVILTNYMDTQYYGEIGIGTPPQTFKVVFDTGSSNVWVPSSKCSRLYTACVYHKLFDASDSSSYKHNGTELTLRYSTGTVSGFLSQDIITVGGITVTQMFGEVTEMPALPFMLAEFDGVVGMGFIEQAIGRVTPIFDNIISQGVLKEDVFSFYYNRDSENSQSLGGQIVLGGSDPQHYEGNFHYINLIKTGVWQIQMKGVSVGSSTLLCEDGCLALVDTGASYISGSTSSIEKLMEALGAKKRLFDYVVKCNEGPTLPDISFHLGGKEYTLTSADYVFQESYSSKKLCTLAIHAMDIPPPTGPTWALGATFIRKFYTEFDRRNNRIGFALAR
As to the kind of experiment: Inhibition of Human plasma renin. Format: cell-free. A digest of the protocol: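 Lyophilized human plasma containing 0.1% EDTA was used for angiotensin I generation with phenylmethanesulfonyl fluoride and maleate buffer pH 6.0. Inhibitor was added in a 1% Tween 80/water vehicle, followed by 90 min at 37 °C. Angiotensin I was measured by radioimmunoassay. Percent inhibition was taken against control tubes. IC50 was estimated graphically from 3-4 inhibitor concentrations on a semilog plot.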
For the compound `CC[C@H](C)[C@H](NC(=O)[C@H](CC(C)C)OC[C@H](CC(C)C)NC(=O)[C@H](Cc1cnc[nH]1)NC(=O)[C@H](Cc1ccccc1)NC(=O)[C@@H]1CCCN1C(=O)[C@H](Cc1cnc[nH]1)NC(=O)[C@@H]1CCCN1)C(=O)N[C@@H](Cc1cnc[nH]1)C(=O)N[C@H](CCCCN)C(=O)O`, the IC50 was 1.8 µM.

For the compound `CC[C@H](C)[C@H](NC(=O)CC(O)C(N)CC(C)CNC(=O)[C@H](Cc1c[nH]cn1)NC(=O)[C@H](Cc1ccccc1)OC[C@@H]1CCCN1C(=O)[C@H](Cc1c[nH]cn1)NC(=O)OC(C)(C)C)C(=O)N[C@@H](Cc1ccccc1)C(=O)OC` (stereo not given in full) (Boc-H[X1]H[X2]IF-OMe), the IC50 worked out at 440 µM.

For `CC[C@H](C)[C@H](NC(=O)[C@@H](NCC(O)[C@H](CC(C)C)NC(=O)[C@H](Cc1cnc[nH]1)NC(=O)[C@H](Cc1ccccc1)OC[C@@H]1CCCN1C(=O)[C@H](Cc1cnc[nH]1)NC(=O)OC(C)(C)C)C(C)C)C(=O)NCc1ccccn1` (stereo not given in full), 3 µM corresponded to half-maximal inhibition (IC50).

`CC[C@H](C)[C@H](NC(=O)CC(O)C(N)CC(C)CNC(=O)[C@H](Cc1cnc[nH]1)NC(=O)[C@H](Cc1ccccc1)OC[C@@H]1CCCN1C(=O)OC(C)(C)C)C(=O)N[C@@H](Cc1ccccc1)C(=O)OC` (stereo not given in full) had an IC50 of 2500 µM.

Regarding `CC[C@H](C)[C@H](NC(=O)[C@@H](NCC(O)[C@H](CC(C)C)NC(=O)[C@H](Cc1c[nH]cn1)NC(=O)[C@H](Cc1ccccc1)OC[C@@H]1CCCN1C(=O)OC(C)(C)C)C(C)C)C(=O)NCc1ccccn1` (stereo not given in full), the IC50 was 2.3 µM.

The compound `CC[C@H](C)[C@H](NC(=O)CC(O)C(N)CC(C)CNC(=O)[C@H](Cc1cnc[nH]1)NC(=O)[C@H](Cc1ccccc1)OC[C@@H]1CCCN1C(=O)OC(C)(C)C)C(=O)NCc1ccccn1` (stereo not given in full) gave an IC50 of 140 µM.

The compound `CC[C@H](C)[C@H](NC(=O)CC(O)C(N)CC(C)CNC(=O)[C@H](Cc1c[nH]cn1)NC(=O)[C@H](Cc1ccccc1)OC[C@@H]1CCCN1C(=O)[C@H](Cc1c[nH]cn1)NC(=O)OC(C)(C)C)C(=O)NCc1ccccn1` (stereo not given in full) had an IC50 of 100 µM.

For `CC[C@H](C)[C@H](NC(=O)[C@@H](NCC(O)[C@H](CC(C)C)NC(=O)[C@H](Cc1c[nH]cn1)NC(=O)[C@H](Cc1ccccc1)OC[C@@H]1CCCN1C(=O)[C@H](Cc1ccccc1)NC(=O)OC(C)(C)C)C(C)C)C(=O)NCc1ccccn1` (stereo not given in full), half-maximal inhibition (IC50) required 1.6 µM.

Compound `CC[C@H](C)[C@H](NC(=O)CC(O)C(N)CC(C)CNC(=O)[C@H](Cc1cnc[nH]1)NC(=O)[C@H](Cc1ccccc1)OC[C@@H]1CCCN1C(=O)[C@H](Cc1cn(C=O)c2ccccc12)NC(=O)OC(C)(C)C)C(=O)N[C@@H](Cc1ccccc1)C(=O)OC` (stereo not given in full) (Boc-W(For)[X1]H[X2]IF-OMe) had an IC50 of 1000 µM.

As for `CC[C@H](C)[C@H](NC(=O)CC(O)C(N)CC(C)CNC(=O)[C@H](Cc1c[nH]cn1)NC(=O)[C@H](Cc1ccccc1)NC(=O)[C@@H]1CCCN1C(=O)OC(C)(C)C)C(=O)N[C@@H](Cc1ccccc1)C(=O)OC` (stereo not given in full) (Boc-PFH[X2]IF-OMe), the midpoint of inhibition, the IC50, lay at 5.8 µM.

`CC[C@H](C)[C@H](NC(=O)[C@@H](OC[C@H](CC(C)C)NC(=O)[C@H](Cc1c[nH]cn1)NC(=O)[C@H](Cc1ccccc1)NC(=O)[C@@H]1CCCN1C(=O)[C@H](Cc1c[nH]cn1)NC(=O)[C@@H]1CCCN1)C(C)C)C(=O)N[C@@H](Cc1c[nH]cn1)C(=O)N[C@H](CCCCN)C(=O)O` registered an IC50 of 1.7 µM.

Compound `CC[C@H](C)[C@H](NC(=O)[C@@H](NC[C@H](CC(C)C)NC(=O)[C@H](Cc1c[nH]cn1)NC(=O)[C@H](Cc1ccccc1)NC(=O)[C@@H]1CCCN1C(=O)[C@H](Cc1c[nH]cn1)NC(=O)[C@@H]1CCCN1)C(C)C)C(=O)N[C@@H](Cc1c[nH]cn1)C(=O)N[C@H](CCCCN)C(=O)O` had an IC50 of 0.05 µM.

As to `CC(C)[C@H](NC(=O)[C@H](Cc1ccccc1)NC(=O)[C@H](Cc1ccccc1)NC(=O)[C@H](Cc1ccccc1)NC(=O)[C@H](Cc1c[nH]cn1)NC(=O)[C@H](Cc1ccccc1)NC(=O)[C@@H]1CCCN1C(=O)[C@H](Cc1c[nH]cn1)NC(=O)[C@@H]1CCCN1)C(=O)N[C@@H](Cc1ccc(O)cc1)C(=O)N[C@@H](CCCCN)C(=O)O` [RIP] (H-PHPFHFFFVYK-OH), the IC50 is 7 µM.

The compound `CC[C@H](C)[C@H](NC(=O)[C@H](C)OC[C@H](CC(C)C)NC(=O)[C@H](Cc1cnc[nH]1)NC(=O)[C@H](Cc1ccccc1)NC(=O)[C@@H]1CCCN1C(=O)[C@H](Cc1cnc[nH]1)NC(=O)[C@@H]1CCCN1)C(=O)N[C@@H](Cc1cnc[nH]1)C(=O)N[C@H](CCCCN)C(=O)O` yielded an IC50 of 18 µM.

`CC[C@H](C)[C@H](NC(=O)[C@@H](NCC(O)[C@H](CC(C)C)NC(=O)[C@H](Cc1cnc[nH]1)NC(=O)[C@H](Cc1ccccc1)NC(=O)[C@@H]1CCCN1C(=O)OC(C)(C)C)C(C)C)C(=O)NCc1ccccn1` (stereo not given in full) returned an IC50 of 0.36 µM.

As for `CC[C@H](C)[C@H](NC(=O)CC(O)C(N)CC(C)CNC(=O)[C@H](Cc1c[nH]cn1)NC(=O)[C@H](Cc1ccccc1)OC[C@@H]1CCCN1C(=O)[C@H](Cc1cn(C=O)c2ccccc12)NC(C)=O)C(=O)N[C@@H](Cc1ccccc1)C(=O)OC` (stereo not given in full) (Ac-W(For)[X1]H[X2]IF-OMe), the midpoint of inhibition, the IC50, lay at 330 µM.

As to `CC[C@H](C)[C@H](NC(=O)CC(O)C(N)CC(C)CNC(=O)[C@H](Cc1cnc[nH]1)NC(=O)[C@H](Cc1ccccc1)NC(=O)[C@@H]1CCCN1C(=O)OC(C)(C)C)C(=O)NCc1ccccn1` (stereo not given in full) (Boc-PFH[X2]I-{NHCH2(2-pyridyl)}), the IC50 was determined as 4.1 µM.

A word on the IC50: it is the point on the concentration scale where inhibition reaches its midpoint. A low value points to inhibition by little substance.
